# Calls of active or inactive are those of the source. No cut-off for these calls is given here.
# Tests used:
# SH-SY5Y [1] = test: Cytotoxicity against human SH-SY5Y cells assessed as reduction in cell viability at 1 mM after 2 hrs by MTS assay; format: cell-based; conditions: 1000 µM
# Method in brief: (§1)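 ARPE-19 grown in DMEM + 4% FBS and SH-SY5Y in EMEM/F12 + 10% FBS, at 37 °C, 5% CO2. Plated at 1 × 10^4 cells/well. Exposed 2 h to 1 mM compound (0.16% DMSO) without oxidant. Viability by MTS. Mean ± SEM, n = 4, ANOVA versus blank control.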
# ARPE-19 [2] = test: Neuroprotective activity against Fenton reagent-induced ROS generation in human ARPE19 cells assessed as increase in GSH level at 1 mM after 2 hrs by DTNB method; format: functional, cell-based
# Method in brief: (§2)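 Cells grown in 60 or 150 mm dishes and exposed 2 h to Fenton reagent (1 mM H2O2 + 1 mM Fe2+) with or without 1 mM compound in 0.16% DMSO. Intracellular glutathione then measured. Mean ± SEM, n = 6. ANOVA.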
# SH-SY5Y [3] = test: Neuroprotective activity against Fenton reagent-induced ROS generation-stimulated cytotoxicity in human SH-SY5Y cells assessed as cell viability at 1 mM after 2 hrs by MTS assay; format: functional, cell-based
# Method in brief: (§3)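 Cells in 96-well format exposed 2 h to Fenton reagent (1 mM H2O2 + 1 mM Fe2+) with or without 1 mM compound in 0.16% DMSO. Viability by MTS assay, normalized to untreated cells without Fenton reagent (100%). Mean ± SEM, n = 4. ANOVA.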
# SH-SY5Y [4] = test: Neuroprotective activity against Fenton reagent-induced ROS generation in human SH-SY5Y cells assessed as increase in GSH level at 1 mM after 2 hrs by DTNB method; format: functional, cell-based; method in brief: as §2
# [5] = Cytotoxicity against human ARPE19 cells assessed as reduction in cell viability at 1 mM after 2 hrs by MTS assay; format: cell-based; conditions: arpe-19, 2 h, 1000 µM; method in brief: as §1
# ARPE-19 [6] = test: Neuroprotective activity against Fenton reagent-induced ROS generation-stimulated cytotoxicity in human ARPE19 cells assessed as cell viability at 1 mM after 2 hrs by MTS assay; format: functional, cell-based; method in brief: as §3
# [7] = Metal chelating activity assessed as stoichiometric ratio of compound to Cu+ ion at 0.1 to 0.5 mM of compound and metal ion mixture after 45 mins by spectrophotometric analysis; format: physicochemical; conditions: 0.75 h, 500 µM
# Method in brief: (§4)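 Job continuous-variation method at 23 °C. Compound dissolved in acetonitrile, then diluted to 0.1 mM stock in 1 mM acetate pH 6.5. Compound + ion at constant total 0.1–0.5 mM with varied mole fraction. After 45 min equilibration, UV absorbance scanned 210–310 nm. Stoichiometry taken from the intersection of lines. Mean ± SD, n = 3.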
# [8] = Metal chelating activity assessed as stoichiometric ratio of compound to Mg2+ ion at 0.1 to 0.5 mM of compound and metal ion mixture after 45 mins by spectrophotometric analysis; format: physicochemical; conditions: 0.75 h, 500 µM; method in brief: as §4
# [9] = Metal chelating activity assessed as stoichiometric ratio of compound to Mn2+ ion at 0.1 to 0.5 mM of compound and metal ion mixture after 45 mins by spectrophotometric analysis; format: physicochemical; conditions: 0.75 h, 500 µM; method in brief: as §4
# [10] = Metal chelating activity assessed as stoichiometric ratio of compound to Zn2+ ion at 0.1 to 0.5 mM of compound and metal ion mixture after 45 mins by spectrophotometric analysis; format: physicochemical; conditions: 0.75 h, 500 µM; method in brief: as §4
# [11] = Metal chelating activity assessed as stoichiometric ratio of compound to Cu2+ ion at 0.1 to 0.5 mM of compound and metal ion mixture after 45 mins by spectrophotometric analysis; format: physicochemical; conditions: 0.75 h, 500 µM; method in brief: as §4
# [12] = Metal chelating activity assessed as stoichiometric ratio of compound to Ca2+ ion at 0.1 to 0.5 mM of compound and metal ion mixture after 45 mins by spectrophotometric analysis; format: physicochemical; conditions: 0.75 h, 500 µM; method in brief: as §4
# [13] = Metal chelating activity assessed as stoichiometric ratio of compound to Fe3+ ion at 0.1 to 0.5 mM of compound and metal ion mixture after 45 mins by spectrophotometric analysis; format: physicochemical; conditions: 0.75 h, 500 µM; method in brief: as §4
# [14] = Metal chelating activity assessed as stoichiometric ratio of compound to Fe2+ ion at 0.1 to 0.5 mM of compound and metal ion mixture after 45 mins by spectrophotometric analysis; format: physicochemical; conditions: 0.75 h, 500 µM; method in brief: as §4
# ARPE-19 [15] = test: Neuroprotective activity against Fenton reagent-induced hydroxy radical-stimulated cytotoxicity in human ARPE19 cells assessed as cell survival at 1 to 1000 uM preincubated for 1 hr followed by Fenton reagent challenge for 2 hrs by fluorescence-based LIVE/DEAD viability/cytotoxicity assay; format: functional
# Method in brief: (§5)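 After a PBS wash, cells preincubated 1 h at 37 °C in serum-free medium with 1–1000 μM compound. Fenton reagent (Fe2+/H2O2, 100 μM final) then added for 2 h. Stained 15 min at 37 °C with calcein AM 8 μM and EthD-1 16 μM. Fluorescence read at 494/517 and 528/617 nm. % live cells calculated from blank-corrected single-dye controls; dead-cell control 70% ethanol. Mean ± SEM, n = 6.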
# SH-SY5Y [16] = test: Neuroprotective activity against Fenton reagent-induced hydroxy radical-stimulated cytotoxicity in human SH-SY5Y cells assessed as cell survival at 1 to 1000 uM preincubated for 1 hr followed by Fenton reagent challenge for 2 hrs by fluorescence-based LIVE/DEAD viability/cytotoxicity assay; format: functional; method in brief: as §5
Compound,Activity (SH-SY5Y [1]),Activity (ARPE-19 [2]),Activity (SH-SY5Y [3]),Activity (SH-SY5Y [4]),Activity [5],Activity (ARPE-19 [6]),Ratio [7],Ratio [8],Ratio [9],Ratio [10],Ratio [11],Ratio [12],Ratio [13],Ratio [14],Activity (ARPE-19 [15]),Activity (SH-SY5Y [16])
COc1nc(N2CCCCC2)nc(OC)c1O,Non-toxic,Active,Active,Active,Non-toxic,Active,,,,,,,,,,
COc1cc(OC)nc(N2C(=O)CCCC2=O)n1,Non-toxic,Active,Active,Active,Non-toxic,Active,1.9,0,1.95,2.06,1.96,0,2.08,1.96,,
COc1cc(OC)nc(N2CCCC2)n1,Non-toxic,Active,inactive,Active,Non-toxic,inactive,,,,,,,,,inactive,inactive
O=C1CCC(=O)N1c1ncccn1,Non-toxic,Active,Active,Active,Non-toxic,Active,2.01,0,1.98,1.87,2.28,0,2.01,2.06,,
COc1nc(N2CCCC2)nc(OC)c1O,Non-toxic,Active,Active,Active,Non-toxic,Active,,,,,,,,,,
COc1cc(OC)nc(N2C(=O)CCC2=O)n1,Non-toxic,Active,Active,Active,Non-toxic,Active,1.92,0,2.04,2.07,2.01,0,2.05,2.02,,
Oc1cnc(N2CCCC2)nc1,Non-toxic,Active,Active,Active,Non-toxic,Active,,,,,,,,,,
c1cnc(N2CCCCC2)nc1,Non-toxic,Active,inactive,Active,Non-toxic,inactive,,,,,,,,,,
c1cnc(N2CCCC2)nc1,Non-toxic,Active,inactive,Active,Non-toxic,inactive,,,,,,,,,inactive,inactive
COc1cc(OC)nc(N2CCCCC2)n1,Non-toxic,Active,inactive,Active,Non-toxic,inactive,,,,,,,,,,
Oc1cnc(N2CCCCC2)nc1,Non-toxic,Active,Active,Active,Non-toxic,Active,,,,,,,,,,
O=C1CCCC(=O)N1c1ncccn1,Non-toxic,Active,Active,Active,Non-toxic,Active,1.9,0,1.83,2.17,2.01,0,1.8,2.13,,

# Reference: ChEMBL document CHEMBL3739318, “Orally Bioavailable Metal Chelators and Radical Scavengers: Multifunctional Antioxidants for the Coadjutant Treatment of Neurodegenerative Diseases” (J Med Chem, 2015)
